Source: PubChem
Only some compounds are listed: those with a hit (about 4.5% of all), similar ones and a draw of the others.
TAAR1 ag: human TAAR1 agonists, primary screen, Fluo-8 calcium fluorescence, CHO RD-HGA16 cells. vehicle wells 0%, saturating PEA agonist 100%. activation, % at 3 µM. hit rate 0.99% among 360,000;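 active = activation above the mean activation of all test compounds in the run plus 3 SD, cut at about 38% in these data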
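Test system: RD-HGA16 (CHO) cells co-expressing Gα16 and hTAAR1; dosing: one-point dosing at 3 µM (nominal); timing: 17-24 h seeding, 75 min 37 °C dye, 30 min RT; signal: kinetic Fluo-8 calcium fluorescence; read-out basis: % activation relative to PEA EC100 response; controls: DMSO and PEA EC100; replicates: n 1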
OX1R antag-1: antagonists of human orexin 1 receptor (OX1R); Orexin/Hypocretin receptor type 1 (Homo sapiens), O43613; OX1R-expressing cells, FRET antagonist read-out; inhibition, % at 6.6 µM; hit rate 1.8% among 330,000; in the data active = inhibition mostly above about 38%, no sharp cut-off; inactive = mostly below about 40%;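 note: 0% = agonist challenge alone and 100% = reference antagonist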
Target sequence (O43613 whole entry, looked up): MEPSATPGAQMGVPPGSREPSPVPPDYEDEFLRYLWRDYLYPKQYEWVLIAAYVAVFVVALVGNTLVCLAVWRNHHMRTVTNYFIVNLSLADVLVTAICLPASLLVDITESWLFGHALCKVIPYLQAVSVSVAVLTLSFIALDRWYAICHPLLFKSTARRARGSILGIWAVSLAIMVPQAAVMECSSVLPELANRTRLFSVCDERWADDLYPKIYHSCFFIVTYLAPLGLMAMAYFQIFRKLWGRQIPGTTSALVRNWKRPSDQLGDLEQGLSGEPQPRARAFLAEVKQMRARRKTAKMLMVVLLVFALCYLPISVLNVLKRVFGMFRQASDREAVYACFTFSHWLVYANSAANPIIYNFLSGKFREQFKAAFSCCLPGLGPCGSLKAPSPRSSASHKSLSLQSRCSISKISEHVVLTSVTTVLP
TAAR1 antagonist: human TAAR1 antagonists, primary screen, Fluo-8 calcium fluorescence, CHO RD-HGA16 cells; inhibition, % at 3 µM; antagonist; Trace amine-associated receptor 1 (Homo sapiens), Q96RJ0; hit rate 1.5% among 360,000; AID 624466, 2012;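 active = inhibition above a per-plate cutoff, the mean inhibition of test compounds on that plate plus 3 SD, cut at about 49% in these data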;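 note: 0% = DMSO plus EC80 beta-PEA response and 100% = DMSO alone without agonist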
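Assay system: RD-HGA16 CHO cells with stable hTAAR1 and Gα16 / Reagent: EC80 β-phenethylamine stimulus / Doses: 3 µM, single point / Timing: dye loading 75 min at 37 °C, then 30 min room temperature / Measured by: Fluo-8 intracellular calcium dye fluorescence, real-time kinetic reads / Controls: vehicle wells and EC80 agonist wells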
GPR7 antag: GPR7 receptor antagonists, primary screen, cell-based, fluorescence, single concentration | Neuropeptides B/W receptor type 1 (Homo sapiens), P48145 | GPR7-expressing cells, fluorescence antagonist assay | inhibition, % at 4.4 µM | hit rate 1.1% among 290,000; in the data active = inhibition above about 16%, passing the limit was not always enough;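 note: cells stimulated with the agonist NPW; 0% = agonist with vehicle and 100% = vehicle without agonist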
OX1R antag-2: OX1R (HCRTR1) antagonists, primary screen, fluorescence, CHO/OX1R cells, Fluo-8 calcium, orexin A; Orexin/Hypocretin receptor type 1 (Homo sapiens), O43613; Fluo-8 calcium fluorescence; inhibition, % at 5 µM; hit rate 0.43% among 330,000; AID 434989, 2010;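 active = inhibition above its plate's threshold, mean inhibition of all tested compounds on the plate plus 3 SD, cut at about 37% in these data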;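 note: 0% = orexin A challenge wells and 100% = SB-334867-A antagonist wells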
CHO parental Ca: ATP-evoked calcium signal inhibitors, parental CHO, primary screen, counter-screen for OX1R antagonist project, cell-based, fluorescence, Fluo-8 calcium dye. parental CHO-K1, ATP-induced calcium, Fluo-8 fluorescence. inhibition, % at 5.6 µM. hit rate 0.63% among 330,000;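 active = inhibition above that plate's mean sample inhibition plus 3 SD, cut at about 26% in these data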;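 note: 0% = ATP-challenged DMSO wells and 100% = DMSO wells without ATP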
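Test system: untransfected parental CHO cell line. Compound: one dose, 5.6 µM nominal. Detection: intracellular calcium via Fluo-8 no-wash fluorescent dye. Measure: % inhibition. Benchmarks: ATP-challenged DMSO wells low, unchallenged DMSO wells high.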
Numbers without * were called inactive; . = no result shown.

SMILES	TAAR1 ag	OX1R antag-1	TAAR1 antagonist	GPR7 antag	OX1R antag-2	CHO parental Ca
CC(C(=O)NCCSCc1cccc(Cl)c1)N(c1ccccc1)S(C)(=O)=O (stereo unspecified)	7	6	-16	-6	-24	-13
COCCOc1cc(NCc2ccccc2)c2ncn(C(C)C)c2c1	12	20	-5	.	-29	-16
COc1ccc(C(=O)C[n+]2ccc(-c3nnc4n3CCCCC4)cc2)cc1	4	44*	-16	9	-9	-13
Clc1ccc(Oc2nc3c(Cl)cccc3s2)cc1Cl	1	-2	-22	-10	6	1
NS(=O)(=O)c1ccc(N=Nc2c[nH]c(=O)c(O)c2)cc1	6	42*	-4	-5	5	3
CCOC(=O)Cc1csc(NC(=O)Cn2cnc3c2c(=O)n(C)c(=O)n3C)n1	4	5	12	2	-4	-2
Cc1ccc(Oc2c(F)c(F)nc(N3CCCC3)c2F)cc1	0	21	6	-6	-11	1
CN(C)c1ccc(/C=C/c2ccc3ccccc3[n+]2C)cc1	1	163*	1	0	14	0
COc1ccc(C2CC3(CC(C)(C)NC(SC)=N3)Oc3cc(O)cc(C)c32)cc1 (stereo unspecified)	51*	-30	5	8	-4	-9
O=[N+]([O-])c1ccc(NCCCc2ccccc2)cc1	-1	.	52*	.	.	.
O=c1c([N+](=O)[O-])c(O)c2cccc3c2n1CCC3	4	7	-12	5	-8	-6
O=C(CCS(=O)(=O)c1cccc2nsnc12)N1CCN(Cc2ccc3c(c2)OCO3)CC1	1	22	10	2	-19	-7
Cc1cccc(C)c1NS(=O)(=O)c1ccc(-c2cnc(C3CC3)o2)cc1	-1	24	15	19	-25	-5
CCOC(=O)N1CCN(CC(=O)Nc2ccc(F)cc2F)CC1	-1	15	8	-2	0	28*
CC(=O)OCC(=O)N1CCN(C(=O)C(=O)c2cccc(C(F)(F)F)c2)CC1	1	.	-9	.	.	.
CC[n+]1ccccc1/C=C1\Sc2ccc(C)cc2N1C	4	18	4	18	-11	-5
O=c1[nH][nH]c(=O)c2cc([N+](=O)[O-])ccc12	2	52*	-5	.	-14	-7
O=C(NN1CCOCC1)c1cnn2c(C(F)F)cc(-c3ccccc3)nc12	-1	40*	1	-4	-15	-18
Cc1ccc(-c2cc(-c3ccccc3)nc(N/N=C/c3cccnc3)n2)cc1	7	5	36	-7	-10	-13
NC(=O)c1ccc(C(=O)c2ccc([N+](=O)[O-])cc2)cc1	3	70*	-7	-3	-4	-11
N=C(N)c1ccc(/C=C/c2ccc(C(=N)N)cc2O)cc1	4	46*	3	-9	-7	-7
O=C(COC(=O)c1ccc([N+](=O)[O-])s1)NC(c1ccccc1)c1ccccc1	0	49	-16	-12	-28	-20
CCn1c(SCC(=O)Nc2nc3c(s2)CCCC3)nnc1-c1ccccc1	4	49*	19	-10	-12	-26
COC(=O)C[C@H]1C=C[C@H](NC(=O)c2ccccn2)[C@@H](CO)O1	6	.	-23	.	.	.
Cc1ccccc1OCCOC(=O)c1ccc(S(=O)(=O)N2CCCC2)cc1	4	9	30	.	11	30*
SMILES	TAAR1 ag	OX1R antag-1	TAAR1 antagonist	GPR7 antag	OX1R antag-2	CHO parental Ca
CCCC(=O)NC(=S)Nc1cccc(NC(=O)c2ccc(Cl)cc2Cl)c1	11	27	56*	-8	9	4
O=C(N/N=C/c1ccccn1)c1ccc(NC(=O)c2cccc([N+](=O)[O-])c2)cc1	3	31	-1	-5	-11	-6
O=c1[nH]c(-c2ccccc2)cn1C1CCN(Cc2ccc(-c3nc4ccc(Br)cc4nc3-c3ccccc3)cc2)CC1	8	.	47	.	.	.
C/C(=N\NC(=O)c1c(Cl)c(C)nn1C)c1ccc(NC(=O)c2ccncc2)cc1	5	14	-5	-3	-13	-8
Cc1nc2ccccc2cc1OCc1ccccc1	21	27	12	-3	7	37*
O=C(Nc1ccc(Cl)c(Cl)c1)c1ccc(Cl)c(Cl)c1	5	92*	37	14	40*	59*
COc1ccc(/C=C/C(=O)NC(=S)NCC2CCCO2)cc1 (stereo unspecified)	4	21	11	-18	-36	-18
Fc1ccc(-n2nnnc2-c2cnc(-c3cccs3)nc2C(F)(F)F)cc1	16	83*	79*	-15	39	51*
COc1ccc(/C=C2\Sc3ccc(C(=O)N4CCCC4)cc3N(C)C2=O)cc1OC	.	13	.	-1	-17	-22
FC(F)(F)c1nc(N2CCCC2)ncc1-c1nnnn1-c1ccc(Cl)cc1	12	50	6	-6	61*	47*
COc1ccc(CCNC(=O)c2ccc(CSc3ccc(Cl)cc3)o2)cc1OC	5	.	66*	.	.	.
Cn1cc(CNCc2ccc(OC(F)(F)F)cc2)c(-c2ccc3c(c2)OCCO3)n1	9	33	-13	8	16	40*
CCc1nnc(N2C(=O)c3cccc4cccc(c34)C2=O)s1	4	71*	3	-6	-16	-18
Cc1cc(C(=O)CSc2nnnn2-c2ccccc2)c(C)n1CC1CCCO1 (stereo unspecified)	4	18	3	1	-15	-1
CCOC(=O)C1=C(C)N=C2SC(C(=O)OC)=CC(=O)N2C1c1cc(OC)c(OC)c(OC)c1 (stereo unspecified)	-1	22	2	15	-24	-13
Nc1nc(-c2cccnc2)nc2sc3c(c12)CCCC3	0	70*	12	6	-10	-9
Cc1cc(OCC(=O)OCC(=O)NCc2ccco2)ccc1Cl	2	15	-13	.	-11	-2
O=c1oc2ccc3ccccc3c2cc1-c1nnc(-c2ccccc2)o1	4	74*	-2	12	-2	-5
O=c1ccnc(SCCc2ccc([N+](=O)[O-])cc2)[nH]1	-1	13	-3	.	-6	-9
NC(=O)C(=O)N/N=C/c1c2ccccc2cc2ccccc12	0	82*	4	9	-6	-14
Cc1cccc(C(=O)NC(=S)NNC(=O)c2ccccc2Cl)c1	148*	-6	107*	3	2	-4
CC(Cc1cccs1)NC(=O)Nc1ccc(Cl)cc1 (stereo unspecified)	11	25	16	-5	0	0
